Measured values as given in ChEMBL document CHEMBL2021778, “Neurosteroid analogues. 17. Inverted binding orientations of androsterone enantiomers at the steroid potentiation site on γ-aminobutyric acid type A receptors” (J Med Chem, 2012).
Calls of active or inactive are those of the source. No cut-off for these calls is given here.

Tests used:
[1] = system: Oocyte; assay: Modulation of rat alpha1beta2gamma2L GABAA receptor expressed in Xenopus laevis oocytes assessed as potentiation of GABA-induced chloride currents at 0.1 uM by electrophysiology assay relative to control; type: cell-based
[2] = system: Oocyte; assay: Modulation of rat alpha1beta2gamma2L GABAA receptor expressed in Xenopus laevis oocytes assessed as […] at 10 uM by electrophysiology assay relative to GABA; type: cell-based
Outline: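 Rat α1β2γ2L receptors in Xenopus oocytes, two-electrode voltage clamp at −70 mV. Current gated directly by 10 μM compound without GABA, expressed as the ratio to the current from 2 μM GABA. At least four oocytes. Mean ± SEM.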

[3] = system: Oocyte; assay: Modulation of rat alpha1beta2gamma2L GABAA receptor expressed in Xenopus laevis oocytes assessed as potentiation of GABA-induced chloride currents at 10 uM by electrophysiology assay relative to control; type: cell-based
[4] = system: Oocyte; assay: Modulation of rat alpha1beta2gamma2L GABAA receptor expressed in Xenopus laevis oocytes assessed as potentiation of GABA-induced chloride currents at 1 uM by electrophysiology assay relative to control; type: cell-based
[5] = Displacement of [35S]TBPS from GABAA receptor picrotoxin binding site in rat brain membranes; type: cell membranes
[6] = system: Xenopus laevis; assay: Anesthetic effect on Xenopus laevis tadpole assessed as loss of righting reflex; type: functional, organism-based
Outline: (§1)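 Xenopus laevis tadpoles, N = 10 or more per concentration, at five or more concentrations from 0.01 μM to 30 μM. Loss of righting reflex (LRR) and loss of swimming reflex (LSR) were scored. EC50 and nHill were taken from concentration–response curves. Recovery was checked after an overnight period. Mean ± SEM.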

[7] = system: Xenopus laevis; assay: Anesthetic effect on Xenopus laevis tadpole assessed as loss of swimming reflex; type: functional, organism-based; outline: as §1
[8] = system: Oocyte; assay: Modulation of GABAA receptor alpha1(Q241L)beta2gamma2L mutant expressed in Xenopus laevis oocytes assessed as potentiation of GABA-induced chloride currents at 1 uM by electrophysiology assay; type: cell-based
Outline: (§2)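 Oocytes were coinjected with α1(Q241L) cRNA plus wild-type β2 and γ2L cRNA. Recording was by two-electrode voltage clamp at −70 mV, 2–5 days after injection. Responses to a sequence of compound applications were normalised, 4 oocytes per receptor type.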

[9] = system: Xenopus laevis; assay: Anesthetic effect on Xenopus laevis tadpole assessed as loss of swimming reflex at 10 uM; type: functional, organism-based
Outline: (§3)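 Tadpoles, 10 per group, exposed at 10 μM. Each animal was scored for swimming reflex, and for death without overnight recovery from loss of swimming reflex. Results are given as the number of animals out of 10.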

[10] = organism: Xenopus laevis; assay: Toxicity in Xenopus laevis tadpole assessed as mortality at 10 uM; type: organism-based; details: in vivo; outline: as §3
[11] = organism: Rattus norvegicus; assay: Displacement of [35S]TBPS from GABAA receptor picrotoxin binding site in rat brain membranes at 10 uM; type: cell membranes
[12] = system: Oocyte; assay: Modulation of GABAA receptor alpha1(Q241L)beta2gamma2L mutant expressed in Xenopus laevis oocytes assessed as potentiation of GABA-induced chloride currents at 0.5 uM by electrophysiology assay; type: cell-based; outline: as §2
[13] = system: Oocyte; assay: Modulation of rat alpha1beta2gamma2L GABAA receptor expressed in Xenopus laevis oocytes assessed as potentiation of GABA-induced chloride currents at 0.5 uM by electrophysiology assay relative to control; type: cell-based

## C[C@]12CC[C@@H](O)C[C@@H]1CC[C@@H]1[C@@H]2CC[C@@]2(C)[C@H]1CC[C@@]21CO1
[1]
  Ratio: 3.11
[2]
  Ratio: 0.22
[3]
  Ratio: 33.7
[4]
  Ratio: 21.9
[5]
  IC50: 105 nM

## C[C@@]12CC[C@H](O)C[C@H]1CC[C@@H]1[C@@H]2[C@H](OCc2ccccc2)C[C@]2(C)[C@H]1CC[C@]21CO1
[1]
  Ratio: 1.01
[2]
  Ratio: 0.05
[6]
  EC50: 2640 nM
[3]
  Ratio: 3.21
[4]
  Ratio: 1.3
[7]
  EC50: 2740 nM
[5]
  IC50: 2050 nM

## C[C@@]12CC[C@H](O)C[C@H]1C[C@@H](OCc1ccccc1)[C@@H]1[C@@H]2CC[C@@]2(C)C(=O)CC[C@@H]12
[1]
  Ratio: 1.25
[2]
  Ratio: 0.11
[8]
  Activity: inactive
[6]
  EC50: 1210 nM
[3]
  Ratio: 25.2
[4]
  Ratio: 5.74
[7]
  EC50: 2930 nM
[5]
  IC50: 168 nM

## C[C@]12CC[C@@H](O)C[C@@H]1CC[C@@H]1[C@@H]2CC[C@]2(C)C(=O)CC[C@@H]12 [ANDROSTERONE]
[1]
  Ratio: 0.97
[2]
  Ratio: 0.02
[3]
  Ratio: 5.44
[4]
  Ratio: 1.41
[9]
  Activity: inactive
[5]
  IC50: 410 nM

## C[C@]12CC[C@@H](O)C[C@@H]1CC[C@@H]1[C@@H]2[C@@H](OCc2ccccc2)C[C@]2(C)C(=O)CC[C@@H]12
[10]
  Activity: Toxic
[1]
  Ratio: 1.08
[2]
  Ratio: 0.2
[8]
  Activity: inactive
[6]
  EC50: 200 nM
[3]
  Ratio: 24.4
[4]
  Ratio: 2.96
[7]
  EC50: 870 nM
[5]
  IC50: 285 nM

## C[C@]12CC[C@@H](O)C[C@@H]1C[C@H](OCc1ccccc1)[C@@H]1[C@@H]2CC[C@]2(C)C(=O)CC[C@@H]12
[1]
  Ratio: 0.97
[2]
  Ratio: 0
[6]
  EC50: > 10000 nM
[3]
  Ratio: 0.76
[4]
  Ratio: 0.9
[11]
  inhibition: 35%
[9]
  Activity: inactive
[5]
  IC50: > 10000 nM

## C[C@@]12CCC3C(CC[C@@H]4C[C@@H](O)CC[C@@]34C)C1CCC2=O (single isomer, unassigned)
[1]
  Ratio: 1.27
[2]
  Ratio: 0.03
[3]
  Ratio: 18.9
[4]
  Ratio: 3.66
[5]
  IC50: 311 nM

## C[C@@]12CC[C@H](O)C[C@H]1C[C@@H](OCc1ccccc1)[C@@H]1[C@@H]2CC[C@]2(C)[C@H]1CC[C@]21CO1
[1]
  Ratio: 3.47
[2]
  Ratio: 0.22
[6]
  EC50: 310 nM
[3]
  Ratio: 32.4
[4]
  Ratio: 20.3
[7]
  EC50: 550 nM
[12]
  Activity: inactive
[13]
  Activity: inactive
[5]
  IC50: 52 nM

## CC(=O)[C@H]1CC[C@H]2[C@@H]3CC[C@H]4C[C@H](O)CC[C@]4(C)[C@H]3CC[C@]12C [BREXANOLONE]
[1]
  Ratio: 1.26
[2]
  Ratio: 0.37
[3]
  Ratio: 9.65
[4]
  Ratio: 3.89
[12]
  Activity: inactive
[13]
  Activity: inactive
[5]
  IC50: 74 nM

## C[C@@]12CC[C@H](O)C[C@H]1CC[C@@H]1[C@@H]2[C@H](OCc2ccccc2)C[C@@]2(C)C(=O)CC[C@@H]12
[10]
  Activity: Toxic
[1]
  Ratio: 0.89
[2]
  Ratio: 0
[6]
  EC50: 1960 nM
[3]
  Ratio: 0.6
[4]
  Ratio: 0.85
[7]
  EC50: 3450 nM
[5]
  IC50: > 10000 nM

## C[C@]12CC[C@@H](O)C[C@@H]1CC[C@@H]1[C@@H]2[C@@H](OCc2ccccc2)C[C@@]2(C)[C@H]1CC[C@@]21CO1
[1]
  Ratio: 2.99
[2]
  Ratio: 0.42
[6]
  EC50: 70 nM
[3]
  Ratio: 31.1
[4]
  Ratio: 21.2
[7]
  EC50: 270 nM
[12]
  Activity: inactive
[13]
  Activity: inactive
[5]
  IC50: 15 nM

## C[C@@]12CC[C@H](O)C[C@H]1CCC1C2CC[C@]2(C)C1CC[C@]21CO1 (single isomer, unassigned)
[1]
  Ratio: 2.62
[2]
  Ratio: 0.1
[3]
  Ratio: 26.3
[4]
  Ratio: 15.9
[5]
  IC50: 467 nM

## C[C@]12CC[C@@H](O)C[C@@H]1C[C@H](OCc1ccccc1)[C@@H]1[C@@H]2CC[C@@]2(C)[C@H]1CC[C@@]21CO1
[1]
  Ratio: 0.83
[2]
  Ratio: 0.09
[6]
  EC50: 3220 nM
[3]
  Ratio: 0.77
[4]
  Ratio: 0.88
[7]
  EC50: 7940 nM
[5]
  IC50: 6750 nM
